According to ChEMBL document CHEMBL1156759, “Identification and optimization of inhibitors of Trypanosomal cysteine proteases: cruzain, rhodesain, and TbCatB” (J Med Chem, 2010):
The source made the active and inactive calls. No cut-off for these calls is given here.

Legend:
[1] = target: T1, Cruzipain (Trypanosoma cruzi, UniProt P25779); assay: Inhibition of Trypanosoma cruzi cruzain after 15 mins
Summary of the method: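 Cruzain at 1.5 nM final in 100 mM acetate pH 5.5, 5 mM DTT, 0.01% Triton X-100; compounds as serial 2-fold dilutions pin-transferred in DMSO. 15 min room-temperature preincubation, then Z-FR-AMC 2 μM final. Kinetic fluorescence read at ex 340/em 450 nm. Percent inhibition from the first 60 s signal change versus no-enzyme and uninhibited controls (48 wells each).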

[2] = target: T1, Cruzipain; assay: Inhibition of recombinant Trypanosoma cruzi cruzain after 5 mins by spectrofluorimetric analysis
Summary of the method: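 Recombinant cruzain at 4 nM (activated procruzain, anion-exchange purified) in 100 mM sodium acetate pH 5.5, 5 mM DTT, 0.001% Triton X-100. Preincubated 5 min at room temperature with compound in DMSO, then Z-Phe-Arg-AMC 10 μM. Fluorescence rate read at ex 355/em 460 nm; DMSO controls; IC50 by curve fitting.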

[3] = Inhibition of recombinant Trypanosoma brucei rhodesain after 5 mins by spectrofluorimetric analysis
Summary of the method: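 Recombinant rhodesain, 4 nM, preincubated 5 min at room temperature with compound (DMSO) in 100 mM sodium acetate pH 5.5, 5 mM DTT, 0.001% Triton X-100. Reaction started with 10 μM Z-Phe-Arg-AMC; rate of AMC fluorescence increase read at ex 355/em 460 nm. IC50 from curve fitting; DMSO-only wells as positive control.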

[4] = Inhibition of recombinant Trypanosoma brucei cathepsin B after 5 mins by spectrofluorimetric analysis
Summary of the method: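 Recombinant TbCatB at 258 nM in 100 mM sodium acetate pH 5.5, 5 mM DTT, 0.001% Triton X-100, preincubated with compound in DMSO for 5 min at room temperature. Z-Phe-Arg-AMC 10 μM added to start. Rate of fluorescence rise read at ex 355/em 460 nm; DMSO control wells; IC50 from curve fitting.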

[5] = tested on: Trypanosoma cruzi; assay: Antitrypanosomal activity against Trypanosoma cruzi Y trypomastigotes infected in mouse J774 cells at 10 uM after 27 days medium replaced every 48 hrs; assay type: functional, organism-based
Summary of the method: (§1)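 Irradiated (1000 rad) J774 macrophages plated overnight, infected 2 h with Y strain trypomastigotes, parasites removed, then cultured in RPMI-1640 with compound (n = 3); untreated infected and 10 μM K777 controls per experiment. Medium replaced every 48 h over 27 days; daily phase-contrast microscopy (400×) for free trypomastigotes and host toxicity; cultures kept 14 further days to confirm cure.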

[6] = tested on: Trypanosoma cruzi; assay: Antitrypanosomal activity against Trypanosoma cruzi Y trypomastigotes infected in mouse J774 cells at 1 uM after 27 days medium replaced every 48 hrs; assay type: functional, organism-based; summary of the method: as §1
[7] = tested on: J774; assay: Cytotoxicity against mouse J774 cells at 10 uM; assay type: cell-based; settings: j774, 10 µM
Summary of the method: (§2)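 Irradiated (1000 rad) J774 macrophages plated overnight and infected 2 h with Y strain T. cruzi trypomastigotes. After parasite removal, cultured in RPMI-1640 with compound (n = 3), medium changed every 48 h, for 27 days. Toxicity to host cells (granulation, detachment, death) scored daily by phase-contrast microscopy at 400×.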

[8] = tested on: Trypanosoma cruzi; assay: Antitrypanosomal activity against Trypanosoma cruzi Y trypomastigotes infected in mouse J774 cells at 5 uM after 27 days medium replaced every 48 hrs; assay type: functional, organism-based; summary of the method: as §1
[9] = tested on: J774; assay: Cytotoxicity against mouse J774 cells at 5 uM; assay type: cell-based; settings: j774, 5 µM; summary of the method: as §2
[10] = target: Caspase-4 (Homo sapiens, UniProt P49662); assay: Inhibition of human Caspase 4
Summary of the method: (§3)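 Profiling panel run externally as 10-dose, 3-fold serial dilutions of compound. Protease activity followed as a time course of fluorescence increase from a fluorescently labeled peptide substrate. The initial linear slope (signal/min) was analysed.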

[11] = target: Caspase-5 (Homo sapiens, UniProt P51878); assay: Inhibition of human Caspase 5; summary of the method: as §3
[12] = target: Caspase-6 (Homo sapiens, UniProt P55212); assay: Inhibition of human Caspase 6; summary of the method: as §3
[13] = target: Caspase-14 (Homo sapiens, UniProt P31944); assay: Inhibition of human Caspase 14; summary of the method: as §3
[14] = target: Cathepsin B (Homo sapiens, UniProt P07858); assay: Inhibition of human Cathepsin B; summary of the method: as §3
[15] = target: T2, Pro-cathepsin H (Homo sapiens, UniProt P09668); assay: Inhibition of human Cathepsin H; summary of the method: as §3
T2 sequence (P09668 whole entry): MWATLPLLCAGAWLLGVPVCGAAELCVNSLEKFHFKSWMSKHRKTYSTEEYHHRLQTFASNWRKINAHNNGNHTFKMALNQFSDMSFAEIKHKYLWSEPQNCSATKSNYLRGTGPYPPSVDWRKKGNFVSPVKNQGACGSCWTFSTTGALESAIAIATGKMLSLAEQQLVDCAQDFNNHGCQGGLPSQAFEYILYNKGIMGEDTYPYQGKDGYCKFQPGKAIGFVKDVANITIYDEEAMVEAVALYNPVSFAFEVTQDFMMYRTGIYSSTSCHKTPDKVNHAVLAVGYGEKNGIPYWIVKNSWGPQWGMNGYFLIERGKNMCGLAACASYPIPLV

[16] = target: T3, Cathepsin K (Homo sapiens, UniProt P43235); assay: Inhibition of human Cathepsin K/O2; summary of the method: as §3
T3 sequence (P43235 whole entry): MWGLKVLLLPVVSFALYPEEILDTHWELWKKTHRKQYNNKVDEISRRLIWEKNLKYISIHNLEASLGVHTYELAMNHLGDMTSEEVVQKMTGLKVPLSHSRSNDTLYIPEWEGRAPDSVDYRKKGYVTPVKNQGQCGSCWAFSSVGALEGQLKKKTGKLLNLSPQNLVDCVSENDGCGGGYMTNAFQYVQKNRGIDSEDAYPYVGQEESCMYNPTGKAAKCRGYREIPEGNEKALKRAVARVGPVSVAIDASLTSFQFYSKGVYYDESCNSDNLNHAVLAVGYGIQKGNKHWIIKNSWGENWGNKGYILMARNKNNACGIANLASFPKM

[17] = target: Procathepsin L (Homo sapiens, UniProt P07711); assay: Inhibition of human Cathepsin L; summary of the method: as §3
[18] = target: Cathepsin S (Homo sapiens, UniProt P25774); assay: Inhibition of human Cathepsin S; summary of the method: as §3
[19] = target: T4, Cathepsin L2 (Homo sapiens, UniProt O60911); assay: Inhibition of human Cathepsin V; summary of the method: as §3
T4 sequence (O60911 whole entry): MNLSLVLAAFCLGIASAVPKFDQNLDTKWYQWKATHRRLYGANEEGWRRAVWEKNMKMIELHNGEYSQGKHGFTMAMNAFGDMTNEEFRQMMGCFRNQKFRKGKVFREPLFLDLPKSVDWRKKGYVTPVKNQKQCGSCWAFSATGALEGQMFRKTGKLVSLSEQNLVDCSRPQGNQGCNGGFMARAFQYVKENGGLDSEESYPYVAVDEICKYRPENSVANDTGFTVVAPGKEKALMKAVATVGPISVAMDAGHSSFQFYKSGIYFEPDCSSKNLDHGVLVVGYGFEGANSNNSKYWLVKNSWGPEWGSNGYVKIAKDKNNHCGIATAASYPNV

[20] = target: T5, Papain (Carica papaya, UniProt P00784); assay: Inhibition of papaya papain; summary of the method: as §3
T5 sequence (P00784 whole entry): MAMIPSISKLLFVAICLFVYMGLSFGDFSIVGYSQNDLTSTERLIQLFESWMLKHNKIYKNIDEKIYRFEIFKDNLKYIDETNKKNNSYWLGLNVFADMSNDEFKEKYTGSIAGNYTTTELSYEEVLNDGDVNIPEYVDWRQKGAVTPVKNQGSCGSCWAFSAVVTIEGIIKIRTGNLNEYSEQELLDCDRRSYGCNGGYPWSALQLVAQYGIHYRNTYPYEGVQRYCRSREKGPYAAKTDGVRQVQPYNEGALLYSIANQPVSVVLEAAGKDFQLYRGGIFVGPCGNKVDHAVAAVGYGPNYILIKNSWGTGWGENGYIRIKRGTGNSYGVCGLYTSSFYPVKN

[21] = target: Cathepsin Z (Homo sapiens, UniProt Q9UBR2); assay: Inhibition of human Cathepsin X/Z; summary of the method: as §3
[22] = target: Tissue-type plasminogen activator (Homo sapiens, UniProt P00750); assay: Inhibition of human tPA; summary of the method: as §3
[23] = species on record: Mus musculus; assay: Toxicity in mouse; assay type: organism-based; settings: in vivo
[24] = species on record: Rattus norvegicus; assay: Toxicity in rat; assay type: organism-based; settings: in vivo
[25] = species on record: Canis familiaris; assay: Toxicity in dog; assay type: organism-based, Canis lupus familiaris; settings: in vivo

T1 sequence (P25779 whole entry): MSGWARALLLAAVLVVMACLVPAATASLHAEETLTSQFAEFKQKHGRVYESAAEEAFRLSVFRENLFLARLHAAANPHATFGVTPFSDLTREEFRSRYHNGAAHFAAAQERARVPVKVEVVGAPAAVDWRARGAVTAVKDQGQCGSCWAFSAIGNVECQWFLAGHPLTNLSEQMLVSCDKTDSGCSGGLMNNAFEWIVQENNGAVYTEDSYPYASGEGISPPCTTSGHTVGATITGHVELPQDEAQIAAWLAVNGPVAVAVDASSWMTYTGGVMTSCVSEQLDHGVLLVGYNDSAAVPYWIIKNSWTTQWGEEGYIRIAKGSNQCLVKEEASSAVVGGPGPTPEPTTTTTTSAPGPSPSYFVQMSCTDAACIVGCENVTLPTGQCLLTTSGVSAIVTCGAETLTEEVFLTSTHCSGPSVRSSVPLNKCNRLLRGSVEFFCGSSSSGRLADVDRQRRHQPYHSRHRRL
Cathepsin Z, sequence (Q9UBR2 whole entry): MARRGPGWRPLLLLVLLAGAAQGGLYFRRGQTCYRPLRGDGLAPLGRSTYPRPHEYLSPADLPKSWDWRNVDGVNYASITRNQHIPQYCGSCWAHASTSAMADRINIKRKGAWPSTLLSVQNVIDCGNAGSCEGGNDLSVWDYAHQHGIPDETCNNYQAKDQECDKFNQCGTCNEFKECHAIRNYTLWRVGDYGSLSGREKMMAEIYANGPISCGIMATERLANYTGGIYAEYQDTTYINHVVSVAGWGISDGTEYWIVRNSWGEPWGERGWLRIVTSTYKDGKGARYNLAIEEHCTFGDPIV
Caspase-14, sequence (P31944 6-146 limits assumed): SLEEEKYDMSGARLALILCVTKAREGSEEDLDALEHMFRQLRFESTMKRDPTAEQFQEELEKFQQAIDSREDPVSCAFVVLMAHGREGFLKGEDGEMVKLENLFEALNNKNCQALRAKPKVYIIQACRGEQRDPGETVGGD
Caspase-14, sequence (P31944 153-242 limits assumed): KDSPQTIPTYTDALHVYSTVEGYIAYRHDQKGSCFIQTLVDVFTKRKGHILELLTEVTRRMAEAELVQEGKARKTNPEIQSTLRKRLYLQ
Tissue-type plasminogen activator, sequence (P00750 whole entry): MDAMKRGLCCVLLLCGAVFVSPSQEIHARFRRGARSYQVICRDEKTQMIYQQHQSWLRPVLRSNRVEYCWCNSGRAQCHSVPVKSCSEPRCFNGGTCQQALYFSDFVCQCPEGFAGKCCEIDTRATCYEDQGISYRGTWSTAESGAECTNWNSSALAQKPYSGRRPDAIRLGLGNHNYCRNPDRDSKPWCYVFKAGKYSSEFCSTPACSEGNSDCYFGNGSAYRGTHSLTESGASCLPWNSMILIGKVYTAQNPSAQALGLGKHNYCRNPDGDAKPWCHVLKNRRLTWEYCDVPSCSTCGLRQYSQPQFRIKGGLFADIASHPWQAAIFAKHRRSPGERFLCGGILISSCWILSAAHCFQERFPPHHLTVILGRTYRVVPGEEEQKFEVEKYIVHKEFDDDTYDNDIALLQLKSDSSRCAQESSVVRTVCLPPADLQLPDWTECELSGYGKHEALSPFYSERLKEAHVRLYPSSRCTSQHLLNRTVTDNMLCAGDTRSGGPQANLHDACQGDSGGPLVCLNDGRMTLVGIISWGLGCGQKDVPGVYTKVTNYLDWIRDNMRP
Caspase-6, sequence (P55212 24-179 limits assumed): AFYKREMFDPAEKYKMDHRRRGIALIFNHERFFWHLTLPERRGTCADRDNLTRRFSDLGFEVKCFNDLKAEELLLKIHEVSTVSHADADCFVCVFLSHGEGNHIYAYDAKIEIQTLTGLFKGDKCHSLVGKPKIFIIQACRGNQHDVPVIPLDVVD
Caspase-6, sequence (P55212 194-293 limits assumed): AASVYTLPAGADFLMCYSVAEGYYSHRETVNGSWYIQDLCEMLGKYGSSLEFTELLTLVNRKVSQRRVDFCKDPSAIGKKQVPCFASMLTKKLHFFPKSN
Cathepsin S, sequence (P25774 whole entry): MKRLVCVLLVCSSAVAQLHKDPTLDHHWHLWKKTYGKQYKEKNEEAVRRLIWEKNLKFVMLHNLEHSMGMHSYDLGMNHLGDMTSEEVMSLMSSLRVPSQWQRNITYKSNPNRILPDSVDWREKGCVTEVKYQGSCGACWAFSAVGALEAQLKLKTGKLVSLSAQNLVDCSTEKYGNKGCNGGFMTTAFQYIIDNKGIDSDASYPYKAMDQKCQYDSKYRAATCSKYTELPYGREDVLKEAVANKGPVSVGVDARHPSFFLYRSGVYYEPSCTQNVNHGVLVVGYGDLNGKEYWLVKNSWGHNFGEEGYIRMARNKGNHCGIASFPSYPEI
Caspase-4, sequence (P49662 81-270 limits assumed): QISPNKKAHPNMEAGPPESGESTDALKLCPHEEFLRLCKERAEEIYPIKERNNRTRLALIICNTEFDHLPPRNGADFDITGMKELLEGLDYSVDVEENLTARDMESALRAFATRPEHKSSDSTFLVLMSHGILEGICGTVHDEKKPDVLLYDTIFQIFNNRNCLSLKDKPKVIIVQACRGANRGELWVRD
Caspase-4, sequence (P49662 290-377 limits assumed): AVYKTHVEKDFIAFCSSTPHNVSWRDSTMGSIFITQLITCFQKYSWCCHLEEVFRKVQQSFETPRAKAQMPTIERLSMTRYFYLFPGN
Procathepsin L, sequence (P07711 whole entry): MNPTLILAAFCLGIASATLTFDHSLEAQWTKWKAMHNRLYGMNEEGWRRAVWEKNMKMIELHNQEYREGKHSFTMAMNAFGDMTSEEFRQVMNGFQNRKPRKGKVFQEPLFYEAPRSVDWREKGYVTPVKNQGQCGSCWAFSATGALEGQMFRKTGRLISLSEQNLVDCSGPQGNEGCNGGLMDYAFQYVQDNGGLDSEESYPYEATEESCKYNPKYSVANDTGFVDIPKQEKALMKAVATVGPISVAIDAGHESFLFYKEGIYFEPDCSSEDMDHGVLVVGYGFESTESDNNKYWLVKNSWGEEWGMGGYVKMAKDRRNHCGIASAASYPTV
Caspase-5, sequence (P51878 137-327 limits assumed): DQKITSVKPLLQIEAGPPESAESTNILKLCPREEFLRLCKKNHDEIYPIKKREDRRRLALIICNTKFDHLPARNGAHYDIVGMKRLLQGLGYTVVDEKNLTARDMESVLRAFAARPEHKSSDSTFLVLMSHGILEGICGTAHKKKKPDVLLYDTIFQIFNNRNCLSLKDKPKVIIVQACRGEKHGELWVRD
Caspase-5, sequence (P51878 347-434 limits assumed): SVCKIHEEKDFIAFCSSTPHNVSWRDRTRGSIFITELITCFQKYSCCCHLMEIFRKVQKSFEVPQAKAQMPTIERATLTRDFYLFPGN

N#Cc1nc(NCCO)nc(Nc2ccccc2)n1
IC50 ([1]; read-out: IC50): 1.58 µM

N#Cc1nc(NCC(F)F)nc(Nc2cc(F)cc(F)c2)n1
IC50 ([1]; read-out: IC50): 0.025 µM
IC50 [2]: 0.001 µM
IC50 [3]: < 0.006 µM
IC50 [4]: 1 µM

CCCCNc1nc(C#N)nc(Nc2ccccc2)n1
IC50 ([1]; read-out: IC50): 0.89 µM

N#Cc1nc(Nc2cccc(Cl)c2)c2ncn(C3CCCC3)c2n1
Activity [5]: inactive
IC50 ([1]; read-out: IC50): 0.04 µM
IC50 [2]: 0.0003 µM
IC50 [3]: < 0.006 µM
IC50 [4]: > 10 µM

CCNc1nc(C#N)nc(Nc2ccccc2)n1
IC50 ([1]; read-out: IC50): 0.71 µM

N#Cc1nc(Nc2ccc(Br)cc2)nc(NC2CCCC2)n1
IC50 ([1]; read-out: IC50): 1.12 µM
IC50 [2]: 0.06 µM
IC50 [3]: 0.1 µM
IC50 [4]: > 10 µM

Cc1cccc(Nc2nc(C#N)nc(NC3CCCC3)n2)c1
IC50 ([1]; read-out: IC50): 0.126 µM
IC50 [2]: 0.03 µM
IC50 [3]: 0.05 µM
IC50 [4]: 6 µM
Activity [6]: inactive
Activity [7]: Toxic
Activity [8]: inactive

N#Cc1nc(Nc2cccc(-c3ccccc3)c2)nc(NC2CCCC2)n1
IC50 ([1]; read-out: IC50): 2.24 µM
IC50 [2]: 0.05 µM
IC50 [3]: 0.03 µM
IC50 [4]: > 10 µM
Activity [6]: inactive
Activity [7]: Toxic
Activity [8]: inactive

N#Cc1nc(Nc2cccc(C(F)(F)F)c2)nc(NC2CCCC2)n1
IC50 [1]: Not Active
IC50 [2]: 0.04 µM
IC50 [3]: 0.07 µM
IC50 [4]: > 10 µM
Activity [6]: inactive
Activity [7]: Toxic
Activity [8]: inactive

CCCNc1nc(C#N)nc(Nc2ccccc2)n1
IC50 ([1]; read-out: IC50): 0.79 µM

CCNc1nc(C#N)nc2c1ncn2-c1cccc(Cl)c1
IC50 ([1]; read-out: IC50): 0.063 µM

N#Cc1nc(NCC(F)F)c2ncn(-c3cc(F)cc(F)c3)c2n1
IC50 ([1]; read-out: IC50): 0.05 µM

N#Cc1nc(Nc2cc(F)cc(F)c2)c2ncn(C3CCCC3)c2n1
IC50 ([1]; read-out: IC50): 0.018 µM

N#Cc1nc(Nc2cccc(F)c2)nc(NC2CCCC2)n1
IC50 ([1]; read-out: IC50): 0.079 µM
IC50 [2]: 0.01 µM
IC50 [3]: 0.02 µM
IC50 [4]: > 1 µM

N#Cc1nc(Nc2ccccc2)nc(NC2CCCCC2)n1
IC50 ([1]; read-out: IC50): 1.41 µM

N#Cc1nc(Nc2cc(F)cc(F)c2)nc(NC2CCCC2)n1
Activity [9]: Toxic
IC50 [10]: 8.13 µM
IC50 [11]: 13.5 µM
IC50 [12]: 3.55 µM
IC50 [13]: 9.12 µM
IC50 [14]: 10 µM
IC50 [15]: 16.2 µM
IC50 [16]: 0.0204 µM
IC50 [17]: 0.204 µM
IC50 [18]: 5.62 µM
IC50 [19]: 0.182 µM
IC50 [20]: 0.389 µM
IC50 [21]: 3.16 µM
IC50 [22]: 1.29 µM
Activity [23]: Non-toxic
Activity [24]: Non-toxic
Activity [25]: Non-toxic
IC50 ([1]; read-out: IC50): 0.063 µM
IC50 [2]: 0.004 µM
IC50 [3]: 0.005 µM
IC50 [4]: 4 µM
Activity [6]: inactive
Activity [7]: Toxic
